Measured values taken from article PMC11904481 (ESMO Open, 2025).
“And” between values parts separate entries of the source, which are not always exact repeats. Equal values may be shown once.

Tested on: patients with locally advanced unresectable or metastatic, relapsed and/or refractory nonhematological malignancies
Test: Phase I safety: adverse events
Format: in vivo, human
Outline: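 Adverse events were graded by NCI CTCAE v4.03 across three i.v. schedules of the test compound (0.45-11.3 mg/kg; weekly per 28-day cycle, or days 1, 4, 8 ±11, 15 per 21-day cycle). Special-interest events covered retinal dysfunction symptoms and documented retinal disorders. Clustered signs were grouped as 'infusion reaction'. QTc was calculated with the Fridericia correction.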

For `O=C1Nc2cc3[nH]nc(-c4ccncc4)c3cc2CN1Cc1ccccc1` [KO-947], the “deaths due to treatment-related TEAEs” value (all schedules) was “No deaths”, the “dose interruptions due to toxicity” value (all schedules) was 14 patients and the “dose reductions due to toxicity” value (all schedules) was 7 patients. The retinal vein occlusion (all schedules) was “no reports”, the “median time to resolution of ocular events” value (cycle 1, range, 0-114 days) was 3 days and the AESI blurred vision (schedule 3) was 33%. For the same compound, the “grade ≥3 TEAE: infusion-related reaction” value (schedule 3) was 7%, the “grade ≥3 TEAE: respiratory tract infection” value (schedule 3) was 7% and the “patients discontinued owing to AEs” value (schedule 3) was 15%. The “patients with at least one AESI” value (schedule 3) was 82%, the “patients with grade ≥3 TEAEs” value (schedule 3) was 67% and the “patients with grade ≥3 treatment-related TEAEs” value (schedule 3) was 15%. For the same compound, the “treatment-related QTc prolongation” value (schedule 3) was 11%, the treatment-related blurred vision (schedule 3) was 33.3% and 33% and the treatment-related dyspepsia (schedule 3) was 11%. It also gave a treatment-related macular edema (schedule 3) of 15%, a treatment-related photopsia (schedule 3) of 15% and a treatment-related retinal detachment (schedule 3) of 15%. The treatment-related vitreous floaters (schedule 3) was 11%, the “AESI: Blurred vision” value (schedule 3 cohort 1, 3.6 mg/kg) was 0 n (%) and the “AESI: Detachment of retinal pigment epithelium” value (shortened to “AESI: Detachment”) (schedule 3 cohort 1, 3.6 mg/kg) was 0 n (%). The “AESI: Eye disorders” value (schedule 3 cohort 1, 3.6 mg/kg) was 2 (67) n (%), the “AESI: Macular edema” value (schedule 3 cohort 1, 3.6 mg/kg) was 0 n (%) and the “AESI: Patients with ≥1 AE” value (schedule 3 cohort 1, 3.6 mg/kg) was 2 (67) n (%). The “AESI: Photopsia” value (schedule 3 cohort 1, 3.6 mg/kg) was 0 n (%), the “AESI: Retinal detachment” value (schedule 3 cohort 1, 3.6 mg/kg) was 0 n (%) and the “AESI: Subretinal fluid” value (schedule 3 cohort 1, 3.6 mg/kg) was 1 (33) n (%). For the same compound, the “AESI: Total number of AEs” value (schedule 3 cohort 1, 3.6 mg/kg) was 4 n, the “AESI: Vitreous floaters” value (schedule 3 cohort 1, 3.6 mg/kg) was 2 (67) n (%) and the “Patients with ≥1 treatment-related TEAE” value (schedule 3 cohort 1, 3.6 mg/kg) was 2 (67) n (%). The “Total number of treatment-related TEAEs” value (schedule 3 cohort 1, 3.6 mg/kg) was 11 n, the “Treatment-related TEAE: Blurred vision” value (schedule 3 cohort 1, 3.6 mg/kg) was 0 n (%) and the “Treatment-related TEAE: Dermatitis acneiform” value (schedule 3 cohort 1, 3.6 mg/kg) was 0 n (%). The “Treatment-related TEAE: Diarrhea” value (schedule 3 cohort 1, 3.6 mg/kg) was 0 n (%), the “Treatment-related TEAE: Dyspepsia” value (schedule 3 cohort 1, 3.6 mg/kg) was 0 n (%) and the “Treatment-related TEAE: Infusion-related reaction” value (schedule 3 cohort 1, 3.6 mg/kg) was 0 n (%). The “Treatment-related TEAE: Macular edema” value (schedule 3 cohort 1, 3.6 mg/kg) was 0 n (%), the “Treatment-related TEAE: Photopsia” value (schedule 3 cohort 1, 3.6 mg/kg) was 0 n (%) and the “Treatment-related TEAE: QTc prolongation” value (schedule 3 cohort 1, 3.6 mg/kg) was 0 n (%). The “Treatment-related TEAE: Retinal detachment” value (schedule 3 cohort 1, 3.6 mg/kg) was 0 n (%), the “Treatment-related TEAE: Subretinal fluid” value (schedule 3 cohort 1, 3.6 mg/kg) was 1 (33) n (%) and the “Treatment-related TEAE: Vitreous floaters” value (schedule 3 cohort 1, 3.6 mg/kg) was 2 (67) n (%). For the same compound, the “AESI: Blurred vision” value (schedule 3 cohort 2, 4.8 mg/kg) was 0 n (%), the “AESI: Detachment” value (schedule 3 cohort 2, 4.8 mg/kg) was 0 n (%) and the “AESI: Eye disorders” value (schedule 3 cohort 2, 4.8 mg/kg) was 2 (67) n (%). For the same compound, the “AESI: Macular edema” value (schedule 3 cohort 2, 4.8 mg/kg) was 0 n (%), the “AESI: Patients with ≥1 AE” value (schedule 3 cohort 2, 4.8 mg/kg) was 2 (67) n (%) and the “AESI: Photopsia” value (schedule 3 cohort 2, 4.8 mg/kg) was 0 n (%). For the same compound, the “AESI: Retinal detachment” value (schedule 3 cohort 2, 4.8 mg/kg) was 1 (33) n (%), the “AESI: Subretinal fluid” value (schedule 3 cohort 2, 4.8 mg/kg) was 1 (33) n (%) and the “AESI: Total number of AEs” value (schedule 3 cohort 2, 4.8 mg/kg) was 2 n. For the same compound, the “AESI: Vitreous floaters” value (schedule 3 cohort 2, 4.8 mg/kg) was 0 n (%), the “Patients with ≥1 treatment-related TEAE” value (schedule 3 cohort 2, 4.8 mg/kg) was 3 (100) n (%) and the “Total number of treatment-related TEAEs” value (schedule 3 cohort 2, 4.8 mg/kg) was 9 n. The “Treatment-related TEAE: Blurred vision” value (schedule 3 cohort 2, 4.8 mg/kg) was 0 n (%), the “Treatment-related TEAE: Dermatitis acneiform” value (schedule 3 cohort 2, 4.8 mg/kg) was 0 n (%) and the “Treatment-related TEAE: Diarrhea” value (schedule 3 cohort 2, 4.8 mg/kg) was 1 (33) n (%). For the same compound, the “Treatment-related TEAE: Dyspepsia” value (schedule 3 cohort 2, 4.8 mg/kg) was 0 n (%), the “Treatment-related TEAE: Infusion-related reaction” value (schedule 3 cohort 2, 4.8 mg/kg) was 0 n (%) and the “Treatment-related TEAE: Macular edema” value (schedule 3 cohort 2, 4.8 mg/kg) was 0 n (%). For the same compound, the “Treatment-related TEAE: Photopsia” value (schedule 3 cohort 2, 4.8 mg/kg) was 0 n (%), the “Treatment-related TEAE: QTc prolongation” value (schedule 3 cohort 2, 4.8 mg/kg) was 0 n (%) and the “Treatment-related TEAE: Retinal detachment” value (schedule 3 cohort 2, 4.8 mg/kg) was 1 (33) n (%). The “Treatment-related TEAE: Subretinal fluid” value (schedule 3 cohort 2, 4.8 mg/kg) was 1 (33) n (%), the “Treatment-related TEAE: Vitreous floaters” value (schedule 3 cohort 2, 4.8 mg/kg) was 0 n (%) and the “AESI: Blurred vision” value (schedule 3 cohort 3, 6.4 mg/kg) was 3 (33) n (%). The “AESI: Detachment” value (schedule 3 cohort 3, 6.4 mg/kg) was 0 n (%), the “AESI: Eye disorders” value (schedule 3 cohort 3, 6.4 mg/kg) was 7 (78) n (%) and the “AESI: Macular edema” value (schedule 3 cohort 3, 6.4 mg/kg) was 1 (11) n (%). For the same compound, the “AESI: Patients with ≥1 AE” value (schedule 3 cohort 3, 6.4 mg/kg) was 7 (78) n (%), the “AESI: Photopsia” value (schedule 3 cohort 3, 6.4 mg/kg) was 1 (11) n (%) and the “AESI: Retinal detachment” value (schedule 3 cohort 3, 6.4 mg/kg) was 1 (11) n (%). The “AESI: Subretinal fluid” value (schedule 3 cohort 3, 6.4 mg/kg) was 2 (22) n (%), the “AESI: Total number of AEs” value (schedule 3 cohort 3, 6.4 mg/kg) was 11 n and the “AESI: Vitreous floaters” value (schedule 3 cohort 3, 6.4 mg/kg) was 0 n (%). The “Patients with ≥1 treatment-related TEAE” value (schedule 3 cohort 3, 6.4 mg/kg) was 8 (89) n (%), the “Total number of treatment-related TEAEs” value (schedule 3 cohort 3, 6.4 mg/kg) was 19 n and the “Treatment-related TEAE: Blurred vision” value (schedule 3 cohort 3, 6.4 mg/kg) was 3 (33) n (%). For the same compound, the “Treatment-related TEAE: Dermatitis acneiform” value (schedule 3 cohort 3, 6.4 mg/kg) was 0 n (%), the “Treatment-related TEAE: Diarrhea” value (schedule 3 cohort 3, 6.4 mg/kg) was 1 (11) n (%) and the “Treatment-related TEAE: Dyspepsia” value (schedule 3 cohort 3, 6.4 mg/kg) was 1 (11) n (%). For the same compound, the “Treatment-related TEAE: Infusion-related reaction” value (schedule 3 cohort 3, 6.4 mg/kg) was 2 (22) n (%), the “Treatment-related TEAE: Macular edema” value (schedule 3 cohort 3, 6.4 mg/kg) was 1 (11) n (%) and the “Treatment-related TEAE: Photopsia” value (schedule 3 cohort 3, 6.4 mg/kg) was 1 (11) n (%). For the same compound, the “Treatment-related TEAE: QTc prolongation” value (schedule 3 cohort 3, 6.4 mg/kg) was 0 n (%), the “Treatment-related TEAE: Retinal detachment” value (schedule 3 cohort 3, 6.4 mg/kg) was 1 (11) n (%) and the “Treatment-related TEAE: Subretinal fluid” value (schedule 3 cohort 3, 6.4 mg/kg) was 2 (22) n (%). For the same compound, the “Treatment-related TEAE: Vitreous floaters” value (schedule 3 cohort 3, 6.4 mg/kg) was 0 n (%), the “AESI: Blurred vision” value (schedule 3 cohort 4, 7.2 mg/kg) was 1 (33) n (%) and the “AESI: Detachment” value (schedule 3 cohort 4, 7.2 mg/kg) was 1 (33) n (%). The “AESI: Eye disorders” value (schedule 3 cohort 4, 7.2 mg/kg) was 3 (100) n (%), the “AESI: Macular edema” value (schedule 3 cohort 4, 7.2 mg/kg) was 1 (33) n (%) and the “AESI: Patients with ≥1 AE” value (schedule 3 cohort 4, 7.2 mg/kg) was 3 (100) n (%).
